GFP response vs DMSO, GFP response relative to DMSO and GFP response, % of DMSO data for 16 molecules are collected here from PubChem BioAssay.

Assay [1] is described as follows: hit retest on RPL19A-GFP reporter strain – cell-based, S. cerevisiae, flow cytometry, cherry picks, mother/daughter gates, confirmation (AID 2270;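 active = GFP response below 50% of the DMSO control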). The following applies: 3 h, at 10 µM, stronger effect = lower value, 100 = same GFP as DMSO wells.
A short description of assay [2]: yeast TOR pathway reporter LAP4-GFP change – cell-based, cherry picks, flow cytometry, mother/daughter gates, confirmation (AID 2271;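 active = GFP response above 150% of the DMSO control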;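 also: ratio of sample to DMSO plate mean so 100% equals DMSO level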). The note with it: S. cerevisiae LAP4-GFP strain, 3 h, at 10 µM, stronger effect = higher value, 100 means same as DMSO control. In a few lines:
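Material: Alexa Fluor 633-labelled Saccharomyces cerevisiae GFP-fusion strain, single-plex | Amount: Yeast cells seeded at OD600 of 0.2 | Buffer or medium: SC growth medium | Schedule: 3 h exposure, 30 °C | Measured by: HT flow cytometry, GFP fluorescence channel | Evaluation: % GFP response vs DMSO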
For orientation: Flow cytometry measures light scatter and fluorescence of single cells or particles in a stream.

The nature of assay [3]: TOR pathway reporter MEP2-GFP, retest of hits – S. cerevisiae, flow cytometry GFP, cherry picks, confirmation (AID 2272;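 active = GFP response above 150% of the DMSO control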;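 also: ratio of well signal to plate DMSO mean so 100% equals DMSO level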). The note with it: S. cerevisiae MEP2-GFP strain, 3 h, at 10 µM, stronger effect = higher value.
The nature of assay [4]: yeast AGP1-GFP fluorescence change, single-dose – cell-based, flow cytometry, S. cerevisiae, cherry picks, confirmation (AID 2273).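 Also: median GFP channel fluorescence over the whole cell population gate.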 The note with it: S. cerevisiae AGP1-GFP strain, 3 h, at 10 µM.
Assay [5] can be described thus: TOR pathway CIT2 reporter hit retest – S. cerevisiae, GFP fusion, cherry picks, mother/daughter gates, confirmation (AID 2274). The note with it: S. cerevisiae CIT2-GFP strain, flow cytometry, 3 h, at 10 µM, stronger effect = higher value.
[6] abbreviates: measured here: daughter cell gate.
Setting [7] is: measured here: mother cell gate.
Where [8] appears, read: measured here: daughter cell gate response.
[9] abbreviates: measured here: mother cell gate response.

Active and inactive are the calls of the source.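 The calls were made as follows, unless noted: active = GFP response above 150% of the DMSO level; inconclusive = fewer than 70 events counted for a yeast strain; inactive = the rest.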

For `O=C1C=CC(=O)N1c1ccc(O)cc1`, the GFP response vs DMSO is 96.6% (inactive) in assay [1], 96.9% in assay [1] (setting [6]), 85.9% in assay [1] (setting [7]) and 100% (inactive) in assay [3]. Besides, the results for the GFP response relative to DMSO in assay [2], in assay [2] (setting [8]) and in assay [2] (setting [9]) were 196% (active), 192% and 192%, respectively. For the same molecule, the GFP response, % of DMSO was 90% (inactive) in assay [4], 96.9% (inactive) in assay [5], 116% in assay [5] (setting [6]) and 84.3% in assay [5] (setting [7]).

On to `C=CCNC(=O)/C(=C\c1ccc(OC)cc1)NC(=O)c1ccc([N+](=O)[O-])cc1`, for which the GFP response vs DMSO in assay [1] was 97.4% (inactive); in assay [1] (setting [6]), 97.6%; in assay [1] (setting [7]), 98.7%; in assay [3] it was 96.6% (inactive). For the same molecule, the GFP response relative to DMSO in assay [2] was 97.3% (inactive); in assay [2] (setting [8]), 99.7%; in assay [2] (setting [9]), 96.2%. Also, the GFP response, % of DMSO in assay [4] is 100% (inactive); in assay [5], 108% (inactive); in assay [5] (setting [6]), 108%; in assay [5] (setting [7]), 110%.

With `COC(=O)CNc1c(-c2ccccn2)nc2ccc(Br)cn12`, the GFP response vs DMSO in assay [1] is 100% (inactive); in assay [1] (setting [6]), 103%; in assay [1] (setting [7]), 100%; in assay [3], 102% (inactive). The GFP response relative to DMSO in assay [2] is 96.7% (inactive); in assay [2] (setting [8]) it was 96%; in assay [2] (setting [9]), 96.1%. For the same molecule, the GFP response, % of DMSO is 98.7% (inactive) in assay [4], 107% (inactive) in assay [5], 106% in assay [5] (setting [6]) and 104% in assay [5] (setting [7]).

In the case of `CCOc1cc(/C=C2\N=C(C)OC2=O)cc(Cl)c1OCC(=O)OC`, the GFP response vs DMSO was 105% (inactive) in assay [1], 106% in assay [1] (setting [6]), 101% in assay [1] (setting [7]) and 101% (inactive) in assay [3]. Also, the GFP response relative to DMSO was 122% (inactive) in assay [2], 120% in assay [2] (setting [8]) and 125% in assay [2] (setting [9]). Besides, the GFP response, % of DMSO in assay [4] is 92.4% (inactive); in assay [5], 93% (inactive); in assay [5] (setting [6]) it was 95.6%; in assay [5] (setting [7]) it was 90.7%.

For `COc1cc(/C=C2\N=C(C)OC2=O)cc(Cl)c1OC(C)=O`, the GFP response vs DMSO was 107% (inactive) in assay [1], 109% in assay [1] (setting [6]), 102% in assay [1] (setting [7]) and 105% (inactive) in assay [3]. The GFP response relative to DMSO was 117% (inactive) in assay [2], 115% in assay [2] (setting [8]) and 118% in assay [2] (setting [9]). In addition, the GFP response, % of DMSO in assay [4] is 99.8% (inactive); in assay [5] it was 108% (inactive); in assay [5] (setting [6]), 112%; in assay [5] (setting [7]), 103%.

`CC(C)(C)C(=O)NCC12C=CC(O1)C1C(=O)N(c3ccccc3)C(=O)C12` (stereo unspecified): the GFP response vs DMSO is 94% (inactive) in assay [1], 96.1% in assay [1] (setting [6]), 92.9% in assay [1] (setting [7]) and 110% (inactive) in assay [3]. Further, the GFP response relative to DMSO in assay [2] is 108% (inactive); in assay [2] (setting [8]), 108%; in assay [2] (setting [9]), 111%. In addition, the GFP response, % of DMSO in assay [4] is 104% (inactive); in assay [5], 106% (inactive); in assay [5] (setting [6]) it was 105%; in assay [5] (setting [7]), 105%.

As to `COc1ccc(C(c2c(C)[nH]n(C(N)=S)c2=O)C(C#N)C#N)cc1` (stereo unspecified), the GFP response vs DMSO was 105% (inactive) in assay [1], 96.2% in assay [1] (setting [6]), 98.8% in assay [1] (setting [7]) and 104% (inactive) in assay [3]. The GFP response relative to DMSO was 317% (active) in assay [2], 246% in assay [2] (setting [8]) and 299% in assay [2] (setting [9]). For the same molecule, the GFP response, % of DMSO in assay [4] was 101% (inactive); in assay [5], 89.2% (inactive); in assay [5] (setting [6]) it was 92.7%; in assay [5] (setting [7]) it was 79.3%.

On to `CCSC1=NCCN1S(=O)(=O)c1ccc(F)cc1`, for which the GFP response vs DMSO in assay [1] is 98.8% (inactive); in assay [1] (setting [6]), 97.6%; in assay [1] (setting [7]), 99%; in assay [3] it was 103% (inactive). Further, the GFP response relative to DMSO in assay [2] was 105% (inactive); in assay [2] (setting [8]) it was 101%; in assay [2] (setting [9]), 106%. The GFP response, % of DMSO was 101% (inactive) in assay [4], 93.4% (inactive) in assay [5], 93.7% in assay [5] (setting [6]) and 92.8% in assay [5] (setting [7]).

`COCCNC(=O)/C(C#N)=C/c1c(N2CC(C)OC(C)C2)nc2ccccn2c1=O` (stereo unspecified): the GFP response vs DMSO in assay [1] is 100% (inactive); in assay [1] (setting [6]), 98.6%; in assay [1] (setting [7]), 100%; in assay [3] it was 103% (inactive). Further, the GFP response relative to DMSO is 98.2% (inactive) in assay [2], 95.9% in assay [2] (setting [8]) and 97.3% in assay [2] (setting [9]). For the same molecule, the GFP response, % of DMSO in assay [4] is 98.8% (inactive); in assay [5] it was 102% (inactive); in assay [5] (setting [6]), 101%; in assay [5] (setting [7]), 101%.

Take `COc1cc(/C=C/C(=O)c2c(O)cc(C)oc2=O)cc(OC)c1O`: the GFP response vs DMSO in assay [1] was 98.2% (inactive); in assay [1] (setting [6]), 99.6%; in assay [1] (setting [7]), 96.8%; in assay [3], 105% (inactive). The GFP response relative to DMSO in assay [2] was 106% (inactive); in assay [2] (setting [8]) it was 104%; in assay [2] (setting [9]), 106%. For the same molecule, the GFP response, % of DMSO was 101% (inactive) in assay [4], 97.3% (inactive) in assay [5], 99.2% in assay [5] (setting [6]) and 94.4% in assay [5] (setting [7]).

On to `COc1ccc(N2C(=O)C(Cl)=C(NCc3ccccc3)C2=O)cc1`, for which the GFP response vs DMSO in assay [1] is 96.5% (inactive); in assay [1] (setting [6]), 93%; in assay [1] (setting [7]) it was 95.9%; in assay [3], 99.3% (inactive). The GFP response relative to DMSO in assay [2] is 111% (inactive); in assay [2] (setting [8]), 111%; in assay [2] (setting [9]), 112%. The GFP response, % of DMSO in assay [4] is 95.9% (inactive); in assay [5] it was 91.7% (inactive); in assay [5] (setting [6]), 92.3%; in assay [5] (setting [7]), 90.4%.

Turning to `O=c1[nH]c(CCl)nc2cc(-c3ccc(Cl)cc3)sc12`, the GFP response vs DMSO in assay [1] is 95.8% (inactive); in assay [1] (setting [6]) it was 94.4%; in assay [1] (setting [7]) it was 98.5%; in assay [3], 107% (inactive). Also, the GFP response relative to DMSO in assay [2] is 101% (inactive); in assay [2] (setting [8]), 99.1%; in assay [2] (setting [9]), 100%. The GFP response, % of DMSO in assay [4] is 96.5% (inactive); in assay [5], 93% (inactive); in assay [5] (setting [6]) it was 92%; in assay [5] (setting [7]), 78.5%.

`COc1cc(NC(=O)c2ccc(C)cc2)ccc1NC(=O)c1cc2ccccc2o1`: the GFP response vs DMSO was 95.4% (inactive) in assay [1], 86% in assay [1] (setting [6]), 85.2% in assay [1] (setting [7]) and 99% (inactive) in assay [3]. The results for the GFP response relative to DMSO in assay [2], in assay [2] (setting [8]) and in assay [2] (setting [9]) were 95.7% (inactive), 91% and 91%, respectively. The GFP response, % of DMSO in assay [4] is 109% (inactive); in assay [5] it was 100% (inactive); in assay [5] (setting [6]) it was 88.4%; in assay [5] (setting [7]), 89.5%.

Regarding `Cn1ncc2c(O/N=C(\N)c3ccc(C(C)(C)C)cc3)ncnc21`, the GFP response vs DMSO is 92.7% (inactive) in assay [1], 92% in assay [1] (setting [6]), 87.9% in assay [1] (setting [7]) and 121% (inactive) in assay [3]. The GFP response relative to DMSO in assay [2] was 143% (inactive); in assay [2] (setting [8]) it was 96.6%; in assay [2] (setting [9]) it was 162%. Besides, the GFP response, % of DMSO was 106% (inactive) in assay [4], 182% (active) in assay [5], 114% in assay [5] (setting [6]) and 155% in assay [5] (setting [7]).

With `O=c1[nH]c2c(=O)[nH]cnc2nc1-c1ccccc1`, the GFP response vs DMSO in assay [1] is 103% (inactive); in assay [1] (setting [6]), 94.9%; in assay [1] (setting [7]), 96.3%; in assay [3] it was 101% (inactive). For the same molecule, the results for the GFP response relative to DMSO in assay [2], in assay [2] (setting [8]) and in assay [2] (setting [9]) were 97% (inactive), 95.9% and 88.8%, respectively. The GFP response, % of DMSO was 98.2% (inactive) in assay [4], 97.3% (inactive) in assay [5], 86.6% in assay [5] (setting [6]) and 89.5% in assay [5] (setting [7]).

For the molecule `CCCOc1ccc(C(=O)NNC(=S)NC(=O)CC)cc1`, the GFP response vs DMSO in assay [1] was 126% (inactive); in assay [1] (setting [6]), 103%; in assay [1] (setting [7]), 117%; in assay [3], 139% (inactive). In addition, the figures for the GFP response relative to DMSO in assay [2], in assay [2] (setting [8]) and in assay [2] (setting [9]) were 181% (active), 120% and 169%, respectively. Moreover, the GFP response, % of DMSO in assay [4] is 130% (inactive); in assay [5], 132% (inactive); in assay [5] (setting [6]), 121%; in assay [5] (setting [7]), 117%.
